Six compounds from ChEMBL document CHEMBL1157913, “Development of a new generation of 4-aminoquinoline antimalarial compounds using predictive pharmacokinetic and toxicology models” (J Med Chem, 2010) can be followed below.

A short description of series [1]: AUClast in CD1 mouse at 50 mg/kg, po. Format: ADME, organism-based. Set-up: time 0 - last, dose 50 mg/kg, route oral. The settings on record: plasma. The procedure, abridged: (§1)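 Male CD-1 mice given one 50 mg/kg oral gavage dose (n = 3), vehicle 0.9% saline or 5% DMSO/95% PEG300 depending on compound. Retro-orbital blood into EDTA under isoflurane at 15, 30, 60 min and 2, 4, 8, 10, 24, 48 h (3 mice per time point). Plasma analysed by LC-MS/MS; AUC0-t, Cmax, Tmax, t1/2 derived by noncompartmental software.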

Series [2] is described as follows: Permeability by PAMPA assay at pH 6.2. Format: ADME.
Series [3] is described as follows: Cmax in CD1 mouse at 50 mg/kg, po. In kind it is ADME, organism-based. The following applies: in vivo. Also on record: dose 50 mg/kg, route oral. The procedure, abridged: as §1
Series [4] in a line: Tmax in CD1 mouse at 50 mg/kg, po. In kind it is ADME, organism-based. Also on record: dose 50 mg/kg, route oral. The following applies: in vivo. The procedure, abridged: as §1
Series [5] in a line: Permeability by PAMPA assay at pH 7.4. In kind it is ADME. The procedure, abridged: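 Double-sink PAMPA, GIT-0 lipid-coated filter. Donor 50 μM final (from DMSO stock) at pH 5.0, 6.2 or 7.4; acceptor pH 7.4. Stirred 30 min (40 μm aqueous boundary layer), constant humidity. Both compartments read by UV absorbance 250–500 nm; Pe (cm/s) calculated, four wells per pH, mean ± SD.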

Series [6] can be described thus: Toxicity in po dosed CD1 mouse administered qd for 7 days. In kind it is organism-based. The following applies: in vivo. The procedure, abridged:
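Male and female CD-1 mice (6–8 weeks, n = 5/sex/dose group) received oral gavage once daily for 7 days at 50, 100, 200 or 100, 200, 400 mg/kg/day, depending on the article. The article was suspended daily in 5% DMSO:95% PEG 300, and vehicle-treated animals served as controls. Body weights were taken predose, on day 4 and on day 8. Day-8 retro-orbital blood went to hematology and serum chemistry, followed by necropsy with histopathology and organ weights. MTD was estimated.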

Series [7] is described as follows: Permeability by PAMPA assay at pH 5.0. Format: ADME.

Regarding `CCCN(CCCNc1ccnc2cc(Cl)ccc12)CC1CC1`, in series [1], the exposure AUC(0-t) worked out at 6.79 µM·h. The permeability was 2 ×10⁻⁶ cm/s in series [2] and 1109 ×10⁻⁶ cm/s in series [5]. In series [3], this compound registered a Cmax of 437 nM. Moreover, the Tmax in series [4] was 30 min.

With `Clc1ccc2c(NCCCNCc3cccc4c3OCO4)ccnc2c1`, the AUC(0-t) in series [1] stood at 2.03 µM·h. In addition, the figures for the permeability in series [2], in series [7] and in series [5] were 979 ×10⁻⁶ cm/s, 19 ×10⁻⁶ cm/s and 2400 ×10⁻⁶ cm/s, respectively. Moreover, the highest concentration (Cmax) in series [3] was determined as 240 nM. Moreover, the Tmax in series [4] was 120 min. In series [6], the MTD at 168 h came to 100 mg/kg.

As for `COc1cccc(CNCCCNc2ccnc3cc(Cl)ccc23)c1O`, the AUC(0-t) in series [1] amounted to 0.62 µM·h. Further, in series [3], the highest level (Cmax) was 65.9 nM. Besides, the Tmax in series [4] was determined as 240 min. The same compound displayed an MTD at 168 h in series [6] of 400 mg/kg. The compound further registered a permeability in series [5] of 1363 ×10⁻⁶ cm/s.

In the case of `CCN(CC)CCCC(C)Nc1ccnc2cc(C(F)(F)F)ccc12` (stereo not drawn), the permeability in series [2] was found to be 235 ×10⁻⁶ cm/s; in series [7], 2 ×10⁻⁶ cm/s; in series [5], 2704 ×10⁻⁶ cm/s.

Compound `CCN(CC)CCCC(C)Nc1ccnc2cc(Oc3ccccc3)ccc12` (stereo not drawn) yielded an AUC(0-t) in series [1] of 0.726 µM·h. This compound displayed a Cmax in series [3] of 261 nM. Besides, the Tmax in series [4] worked out at 30 min.

For the compound `CCN(CC)CCCC(C)Nc1ccnc2cc(Cl)ccc12` (stereo not drawn) [CHLOROQUINE], in series [1], the AUC(0-t) stood at 2.64 µM·h. Besides, the results for the permeability in series [2] and in series [5] were 51 ×10⁻⁶ cm/s and 775 ×10⁻⁶ cm/s, respectively. In addition, the highest level in series [3] (Cmax) was 444 nM. Besides, the time to peak (Tmax) in series [4] came out at 30 min.
